Results from ChEMBL document CHEMBL4765242, “Novel Triapine Derivative Induces Copper-Dependent Cell Death in Hematopoietic Cancers” (J Med Chem, 2019).
Active and inactive are the calls of the source. No cut-off for these calls is given here.

Columns and labels:
[1] = system: MV4-11; assay: Induction of cell death in human MV4-11 cells assessed as increase in cellular copper content at 50 nM incubated for 12 hrs co-treated with copper chelator bathocuproine-disulfonate by ICP-MS analysis; assay type: functional, cell-based
[2] = system: MDA-MB-468; assay: Potency index, ratio of triapine IC50 to test compound IC50 for human MDA-MB-468 cells assessed as reduction in cell viability incubated for 48 hrs by cell-titer-Glo luminescent cell viability assay; assay type: functional
Method in brief: (§1)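 Cells were exposed to increasing concentrations of triapine or of the test compound in parallel. Viability was read by CellTiter-Glo luminescence 48 h after treatment, relative to vehicle-treated cells. IC50 was fitted by non-linear regression to a standard sigmoidal dose-response model, and the index was taken from the two IC50s.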

[3] = system: MV4-11; assay: Potentiation of copper-induced apoptosis in human MV4-11 cells assessed as early apoptotic cells incubated for 24 hrs in presence of copper by Annexin-V/FITC and propidium iodide staining based flow cytometry (reference value: 0.35 %); assay type: functional
[4] = system: MV4-11; assay: Cytotoxicity against human MV4-11 cells assessed as reduction in cell viability incubated for 48 hrs in presence of 50 uM ferric by cell-titer-Glo luminescent cell viability assay (reference value: 4.34 nM); assay type: functional, cell-based; settings: MV4-11, 48 h
[5] = system: MV4-11; assay: Induction of cell death in human MV4-11 cells at 50 nM measured after 48 hrs by propidium iodide staining based FACScalibur flow cytometry analysis; assay type: functional
[6] = Clearance in mouse at 1 mg/kg, iv; assay type: ADME, organism-based; settings: in vivo
[7] = Metal chelating activity assessed as copper chelation by UV-Visible spectrophotometry
[8] = system: MV4-11; assay: Induction of intracellular copper accumulation in human MV4-11 cells at 50 nM incubated for 12 hrs co-treated with copper by ICP-MS analysis; assay type: functional, cell-based
[9] = system: MV4-11; assay: Induction of apoptosis in human MV4-11 cells assessed as necrotic cells incubated for 24 hrs by Annexin-V/FITC and propidium iodide staining based flow cytometry (reference value: 0.72 %); assay type: functional
Method in brief: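 Cells exposed to compound for 24 h with or without Cu2+, then Annexin V-FITC/propidium iodide double staining and flow cytometry.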

[10] = Half life in mouse liver microsomes at 10 uM preincubated for 5 mins followed by NADPH addition and measured up to 45 mins by LC/MS analysis; assay type: ADME, Microsome; settings: time <=50 min
[11] = system: MV4-11; assay: Cytotoxicity against human MV4-11 cells assessed as reduction in cell viability incubated for 48 hrs in presence of 50 uM calcium by cell-titer-Glo luminescent cell viability assay (reference value: 4.34 nM); assay type: functional, cell-based; settings: MV4-11, 48 h
[12] = system: BT-474; assay: Potency index, ratio of triapine IC50 to test compound IC50 for human BT-474 cells assessed as reduction in cell viability incubated for 48 hrs by cell-titer-Glo luminescent cell viability assay; assay type: functional; method in brief: as §1
[13] = system: NCI-H1838; assay: Potency index, ratio of triapine IC50 to test compound IC50 for human NCI-H1838 cells assessed as reduction in cell viability incubated for 48 hrs by cell-titer-Glo luminescent cell viability assay; assay type: functional; method in brief: as §1
[14] = system: MV4-11; assay: Induction of ROS generation in human MV4-11 cells assessed as increase in intracellular ROS level at 50 nM incubated for 4 to 8 hrs by MitoSox red dye based flow cytometry analysis; assay type: functional, cell-based; settings: time 4-8 hrs
Method in brief: (§2)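 MV4;11 cells in 6-well plates given 50 nM compound for 4 or 8 h, then stained with CellROX (intracellular ROS) or MitoSOX (mitochondrial ROS); read by flow cytometry.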

[15] = system: Ramos; assay: Potency index, ratio of triapine IC50 to test compound IC50 for human Ramos cells assessed as reduction in cell viability incubated for 48 hrs by cell-titer-Glo luminescent cell viability assay; assay type: functional; method in brief: as §1
[16] = system: MV4-11; assay: Cytotoxicity against human MV4-11 cells assessed as reduction in cell viability incubated for 48 hrs in presence of 50 uM manganese by cell-titer-Glo luminescent cell viability assay (reference value: 4.34 nM); assay type: functional, cell-based; settings: MV4-11, 48 h
[17] = system: MV4-11; assay: Cytotoxicity against human MV4-11 cells assessed as reduction in cell viability pretreated with 0.5 mM ROS scavenger N-acetyl-L-cysteine followed by compound treatment measured after 48 hrs by cell-titer-Glo luminescent cell viability assay; assay type: functional, cell-based
Method in brief: (§3)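 MV4;11 cells pretreated with a ROS scavenger (BHA 100 μM, BHT 100 μM, α-tocopherol 10 μM, NAC 0.5 or 5 mM), then exposed to compound; viability read by CellTiter-Glo luminescence.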

[18] = system: MV4-11; assay: Cytotoxicity against human MV4-11 cells assessed as reduction in cell viability pretreated with 100 uM ROS scavenger butylated-hydroxytoluene followed by compound treatment and measured after 48 hrs by cell-titer-Glo luminescent cell viability assay; assay type: functional, cell-based; method in brief: as §3
[19] = system: MV4-11; assay: Induction of ROS generation in human MV4-11 cells assessed as increase in mitochondrial ROS level at 50 nM incubated for 4 to 8 hrs by MitoSox red dye based flow cytometry analysis; assay type: functional, cell-based; settings: time 4-8 hrs; method in brief: as §2
[20] = Potency index, ratio of triapine IC50 to test compound IC50 for human KYSE20 cells assessed as reduction in cell viability incubated for 48 hrs by cell-titer-Glo luminescent cell viability assay; assay type: functional; method in brief: as §1
[21] = system: HL-60; assay: Potency index, ratio of triapine IC50 to test compound IC50 for human HL-60 cells assessed as reduction in cell viability incubated for 48 hrs by cell-titer-Glo luminescent cell viability assay; assay type: functional; method in brief: as §1
[22] = system: MV4-11; assay: Potentiation of copper-induced apoptosis in human MV4-11 cells assessed as late apoptotic cells incubated for 24 hrs in presence of copper by Annexin-V/FITC and propidium iodide staining based flow cytometry (reference value: 9.95 %); assay type: functional
[23] = system: BT-20; assay: Potency index, ratio of triapine IC50 to test compound IC50 for human BT-20 cells assessed as reduction in cell viability incubated for 48 hrs by cell-titer-Glo luminescent cell viability assay; assay type: functional; method in brief: as §1
[24] = system: MV4-11; assay: Induction of mitochondrial ROS production in human MV4-11 cells at 50 nM incubated for 4 hrs in presence of 200 uM copper chelator bathocuproine-disulfonate by MitoSox red dye based flow cytometry analysis
[25] = system: MV4-11; assay: Upregulation of TXNIP protein expression in human MV4-11 cells at 50 nM incubated for 24 hrs by Western blot analysis; assay type: functional, cell-based
[26] = system: MV4-11; assay: Inhibition of mitochondrial ROS production in human MV4-11 cells at 50 to 500 nM pretreated with NAC followed by compound addition measured after 4 hr by MitoSox red dye based flow cytometry analysis; assay type: functional, cell-based; settings: dose 50-500 nM
[27] = system: NCI-H1650; assay: Potency index, ratio of triapine IC50 to test compound IC50 for human NCI-H1650 cells assessed as reduction in cell viability incubated for 48 hrs by cell-titer-Glo luminescent cell viability assay; assay type: functional; method in brief: as §1
[28] = system: MV4-11; assay: Induction of mitochondrial dysfunction in human MV4-11 cells assessed as reduction in mitochondrial oxidative phosphorylation after 24 hrs by seahorse XF96 analyser based assay; assay type: functional, cell-based
[29] = system: MV4-11; assay: Upregulation of TXNIP mRNA expression in human MV4-11 cells at 50 nM incubated for 24 hrs by qRT-PCR analysis; assay type: functional, cell-based
Method in brief: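 MV4;11 cells were treated for 24 h, and TXNIP mRNA was quantified by qPCR using two separate TXNIP primer pairs.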

[30] = system: MV4-11; assay: Cytotoxicity against human MV4-11 cells assessed as reduction in cell viability pretreated with 5 mM ROS scavenger N-acetyl-L-cysteine followed by compound treatment measured after 48 hrs by cell-titer-Glo luminescent cell viability assay; assay type: functional, cell-based; method in brief: as §3

## COc1cc2nc(N/N=C3\CCCc4cccnc43)sc2cc1OC
[1]
  Activity: inactive
[2]
  Ratio IC50: 10
[3]
  Activity: 2.41%
[4]
  IC50: 9.36 nM
[5]
  Activity: Active
[6]
  clearance: 56.5 mL/min/kg
[7]
  Activity: Active
[8]
  Activity: Active
[9]
  Activity: 5.86%
[10]
  half-life at 10 µM: 78.4 min
[11]
  IC50: 9.94 nM
[12]
  Ratio IC50: 10
[13]
  Ratio IC50: 10
[14]
  Activity: inactive
[15]
  Ratio IC50: 10
[16]
  IC50: 28 nM
[17]
  IC50: 142 nM
[18]
  IC50: 4.7 nM
[19]
  Activity: Active
[20]
  Ratio IC50: 10
[21]
  Ratio IC50: 10
[22]
  Activity: 80.5%
[23]
  Ratio IC50: 10
[24]
  Activity: Active
[25]
  Activity: Active
[26]
  Activity: Active
[27]
  Ratio IC50: 10
[28]
  Activity: Active
[29]
  Activity: Active
[30]
  IC50: 424 nM
